High-throughput results: PubChem, several laboratories
TAAR1 antagonist – human TAAR1 antagonism | AID 624466 | Q96RJ0 | 360,000 compounds, 1.5% hits | CHO RD-HGA16 TAAR1, Fluo-8 calcium fluorescence, antagonist | inhibition, % at 3 µM;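 active = inhibition above a per-plate cutoff, the mean inhibition of test compounds on that plate plus 3 SD, cut at about 49% in these data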;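 note: 0% = DMSO plus EC80 beta-PEA response and 100% = DMSO alone without agonist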
Target sequence (Q96RJ0 whole entry, looked up): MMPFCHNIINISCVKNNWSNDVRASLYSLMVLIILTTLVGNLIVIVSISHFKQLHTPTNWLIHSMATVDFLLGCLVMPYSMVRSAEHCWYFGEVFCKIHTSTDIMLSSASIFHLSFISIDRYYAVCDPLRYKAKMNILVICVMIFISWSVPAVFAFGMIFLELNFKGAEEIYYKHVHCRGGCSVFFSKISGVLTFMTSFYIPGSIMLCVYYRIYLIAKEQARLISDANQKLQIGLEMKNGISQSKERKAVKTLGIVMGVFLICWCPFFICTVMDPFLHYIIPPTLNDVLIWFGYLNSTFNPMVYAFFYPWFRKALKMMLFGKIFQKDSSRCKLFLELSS
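Assay system: CHO-derived RD-HGA16 cells stably expressing human TAAR1 plus Gα16. Timing: 140 s kinetic read after compound, 140 s after agonist. Technique: kinetic Fluo-8 calcium fluorescence measurement. Measure: % inhibition of agonist calcium response.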
TAAR1 ag – human TAAR1 agonism | 360,000 compounds, 0.99% hits | CHO RD-HGA16 TAAR1, Fluo-8 calcium fluorescence; vehicle wells 0%, saturating PEA agonist 100% | activation, % at 3 µM | Q96RJ0;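 active = activation above the mean activation of all test compounds in the run plus 3 SD, cut at about 38% in these data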
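Benchmarks: low control DMSO, high control PEA (EC100); System: CHO RD-HGA16 cells carrying human TAAR1 plus Gα16; Detection: Fluo-8 fluorescence, 5 s baseline then 140 s kinetic read; Schedule: 17-24 h plating, Fluo-8 75 min 37 °C, 30 min RT; Read-out basis: % activation from peak over basal fluorescence ratio, DMSO-to-PEA scaled.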
NTR1 agonist – activates human neurotensin receptor 1. P30989. NTR1-U2OS beta-arrestin-GFP spot imaging, agonist mode. activation, % at 20 µM. 330,000 compounds, 0.17% hits. AID 493036;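 active = activation at or above 40% of the spot to cytoplasm intensity ratio, with at least 20 cells analyzed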;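 note: 0% = DMSO without peptide and 100% = 100 nM NTR1 peptide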
CHO parental Ca – signal in parental CHO cells, OX1R antagonist counter-screen; parental CHO-K1, ATP-induced calcium, Fluo-8 fluorescence; inhibition, % at 5.6 µM; 330,000 compounds, 0.63% hits; AID 463079;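 active = inhibition above that plate's mean sample inhibition plus 3 SD, cut at about 26% in these data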;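 note: 0% = ATP-challenged DMSO wells and 100% = DMSO wells without ATP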
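Test system: untransfected parental CHO cell line; also added: ATP stimulus; dosing: 5.6 µM, single dose; signal: calcium-sensitive Fluo-8 fluorescence; measure: percent inhibition of ATP-evoked calcium rise, normalized to controls; benchmarks: low control ATP plus DMSO, high control DMSO only; replication: one well per compound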
OX1R antag-1 – blocks the human orexin 1 receptor | CHO/OX1R cells, Fluo-8 calcium fluorescence, orexin A | inhibition, % at 5 µM | 330,000 compounds, 0.43% hits | O43613;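 active = inhibition above its plate's threshold, mean inhibition of all tested compounds on the plate plus 3 SD, cut at about 37% in these data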;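 note: 0% = orexin A challenge wells and 100% = SB-334867-A antagonist wells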
OX1R antag-2 – OX1R (human) antagonism | inhibition, % at 6.6 µM | O43613 | OX1R-expressing cells, FRET antagonist read-out | 330,000 compounds, 1.8% hits | AID 485270; in the data active = inhibition mostly above about 38%, no sharp cut-off; inactive = mostly below about 40%;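 note: 0% = agonist challenge alone and 100% = reference antagonist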
* = called active by the depositor; . = no result shown. In the library only some 4% were active in any assay of this set; here they are far more common.

SMILES	TAAR1 antagonist	TAAR1 ag	NTR1 agonist	CHO parental Ca	OX1R antag-1	OX1R antag-2
CC1=C(C(=O)NC2CCCc3c2cnn3-c2cccc(C)c2C)OCCO1 (stereo not drawn)	23	2	2	14	15	67*
COc1ccc(OC2CCN(S(=O)(=O)c3ccc(OC)cc3)CC2)cc1	2	5	2	36*	27	0
O=C1NC(=O)C(Cc2ccc(Cl)cc2)(c2ccccc2)N1 (stereo not drawn)	3	11	.	.	.	.
Cc1ccc(NC(=O)CN2C(=O)NC3(CCCc4ccccc43)C2=O)c([N+](=O)[O-])c1 (stereo not drawn)	-13	6	1	-1	-6	54*
OC(Cn1ccnc1)c1ccc(Cl)cc1Cl (stereo not drawn)	0	9	0	0	-7	-7
COc1ccc(N2C(=O)c3[nH]nc(-c4ccccc4)c3C2c2ccc(Br)cc2)cc1 (stereo not drawn)	-7	14	.	.	.	.
C=CCN=C1NC(CCc2ccccc2)C(C(=O)OC)=C(C)N1Cc1ccccc1C(F)(F)F (stereo not drawn)	-9	10	.	.	.	.
Cc1ccc(C)c(N2CCN(C(=O)C3CCCN(S(=O)(=O)c4c(C)noc4C)C3)CC2)c1 (stereo not drawn)	53*	-1	6	-7	-31	14
CCCCCCCCC#Cc1nc(C)ccc1OC	6	6	3	48*	42	10
CS(=O)(=O)N(Cc1ccc(Cl)cc1)c1ccc(C(=O)N2CCN(c3ccccc3)CC2)cc1	34	13	1	34*	24	5
COc1ccccc1C(=O)NCCC(=O)N1CCN(C(C)=O)CC1	-2	1	-2	-6	-7	12
CCOC(=O)Cc1csc(NC(=O)Nc2ccc(OC(F)(F)F)cc2)n1	-25	9	4	29*	-1	25
Cc1ccc(CS(=O)(=O)c2ncc(Cl)c(C(=O)Nc3ccc(OC(F)F)cc3)n2)cc1	28	-1	-3	59*	51*	25
COc1cccc(C(C)(O)c2nc(-c3ccc(OC)nc3)cs2)c1 (stereo not drawn)	7	2	.	.	.	.
C[C@H](CCC(=O)OCc1cn(CC(=O)c2ccc(O)cc2)nn1)C1CC[C@H]2[C@@H]3CC[C@@H]4C[C@H](O)CC[C@]4(C)[C@H]3C[C@H](O)[C@]12C (stereo partly drawn)	53*	11	.	.	.	.
O=C(Nc1ccccc1)Nc1nc(-c2ccc(Cl)cc2)cs1	13	3	0	12	8	29
CCCCOCCCNC(=O)C[C@H]1C[C@@]2(C(=O)OC)C(=C[C@H](C(C)(C)C)O[C@@H]2C)N(Cc2ccccc2)C1=O	-21	-2	.	.	.	.
CSCCC(NS(=O)(=O)c1cccc(C(F)(F)F)c1)C(=O)N(C)Cc1ccc2c(c1)OCCO2 (stereo not drawn)	37	7	1	-4	-9	7
C[C@H](CO)N1C[C@H](C)[C@@H](CN(C)C(=O)Nc2ccnc(N3CCOCC3)c2)OCc2cn(nn2)CCCC1=O	-3	6	.	.	.	.
COc1ccc(N2CCN(C(=O)CCCCCn3c(=S)[nH]c4ccc(N5CCOCC5)cc4c3=O)CC2)cc1	56*	9	.	.	.	.
N=c1c(C(=O)NCCc2ccccc2)cc2c(=O)n3ccccc3nc2n1CCCN1CCOCC1	-8	-1	-1	-5	-7	45*
COC(=O)C1=C(C)N(C)C(=NCc2ccc(OC)cc2)NC1c1ccc(C(F)(F)F)cc1 (stereo not drawn)	6	12	.	.	.	.
Nc1c(Cl)ncnc1N/N=C/c1ccccn1	8	0	.	-6	1	92*
C=CCC[C@H](Cc1ccc(F)cc1)C(=O)OC[C@H](Cc1c[nH]c2ccccc12)NC(=O)[C@H](CC=C)CC(=O)N(CCO)Cc1ccccc1	29	2	14	3	13	18
COc1ccc(S(=O)(=O)N2CCN(c3ccccn3)CC2)cc1[N+](=O)[O-]	-2	0	2	-16	-12	5
SMILES	TAAR1 antagonist	TAAR1 ag	NTR1 agonist	CHO parental Ca	OX1R antag-1	OX1R antag-2
COC(=O)c1ccc(C(=O)OC)c(NC(=O)CN2CCN(c3ccccc3OC)CC2)c1	52*	8	10	-12	5	1
CCc1nc2c(OCc3ccc(Cl)cc3Cl)cccn2c1N(C=O)Cc1ccc(OC)cc1	-1	3	.	.	.	.
C[C@H](NC(=O)c1ncn2c1C(=O)NC[C@H]2C)C(=O)OC(C)(C)C	-16	1	.	.	.	.
O=C(Nc1ccc(Cl)cc1)OCc1ccccn1	12	9	-1	40*	20	21
Cc1ccccc1-c1ccc2c(c1)[C@@H]1C[C@H](N(C)C(=O)c3ccco3)[C@H]([C@H](C)O)CN1CC2	-9	1	.	.	.	.
O=C(NCCN1CCOCC1)c1ccc(Cl)c([N+](=O)[O-])c1	-7	11	0	-5	-8	12
CC1(C(=O)NCc2cccc(C(F)(F)F)c2)CCN1CCc1ccccc1 (stereo not drawn)	-11	3	.	.	.	.
CCCNc1[nH]c(=O)n(C)c(=O)c1N=O	6	7	-4	-3	-21	69*
CN(C(=O)Nc1ccc(Cl)c(Cl)c1)c1ccccc1C(=O)O	20	7	0	35*	18	10
O=C(COC(=O)c1ccc([N+](=O)[O-])o1)Nc1ccc(Br)cc1F	16	-3	2	0	-7	28*
CCCOc1nc2c(c(=O)n(C)c(=O)n2C)n1Cc1cccc2ccccc12	12	25	11	39*	68*	15
CCOC(=O)c1oc2ccccc2c1NC(=O)c1cccc(OC)c1OC	49*	4	13	3	-32	25
CN(c1ccc(NC(=O)Cc2c[nH]c3ccccc23)cc1)c1ccccn1	26	3	.	.	.	.
COc1ccc2cc3c(N)nn(C(=O)C4CCC(C(C)(C)C)CC4)c3nc2c1 (stereo not drawn)	-35	4	42*	-13	-23	5
CCOc1cc(OCC)cc(C(=O)N2CCC[C@@H]2C(=O)N2CCC[C@H]2C(=O)NCc2ccccc2)c1	-24	2	.	.	.	.
O=C1N=C(O)CN1/N=C/c1ccc(-c2ccc([N+](=O)[O-])cc2)o1	-14	-2	-2	-20	-13	59*
Cn1c(=O)[nH]c(NC2CCCCC2)c(N=O)c1=O	3	3	6	1	6	44
COC(=O)Nc1nn(-c2ccc(Cl)cc2)c(=O)c(C#N)c1C	-10	4	3	3	-3	59*
Cc1ccc(/C=N/NC(=O)c2nnn(-c3nonc3N)c2-c2ccccc2)o1	-8	43*	1	-12	9	10
CCOC(=O)c1nc2c(=O)n(C)c(=O)n(C)c2n(C)c1=O	-23	2	-1	-13	7	48*
CCCCCCCCCCOC(=O)Cn1c(COc2cccc(C)c2)[n+](C)c2ccccc21	65*	42*	19	65*	75*	17
CCOc1ccccc1NC(=O)COC(=O)c1ccc(S(=O)(=O)N2CCCC2)cc1	59*	12	4	.	.	.
NC(=O)C1CCN(C2=C(Cl)C(=O)c3ccccc3C2=O)CC1	21	0	0	7	3	62*
